Data taken from ChEMBL document CHEMBL1127785, “[[omega-(Heterocyclylamino)alkoxy]benzyl]-2,4-thiazolidinediones as potent antihyperglycemic agents” (1994).
Active and inactive are the calls of the source. The rule behind the calls is not given here.

Tests used:
Mus musculus [1] = assay: Percent reduction in area under glucose tolerance curve at 100 uM/kg dose in diet of mice.; format: functional
Method in brief: (§1)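 C57 Bl/6 ob/ob mice, 9–10 weeks old at purchase, 6–8 per group, kept at 26 ± 2 °C on a 12 h light/dark cycle. Compound was mixed into powdered diet, given fresh daily for 8 days. Mice were then fasted 5 h and given oral glucose 3 g/kg. Tail blood glucose was measured at 0, 45, 90 and 135 min by hexokinase/G6PDH. Read-out is % AUC reduction vs controls (trapezoid rule), Student's t-test.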

Mus musculus [2] = assay: Percent reduction in area under glucose tolerance curve (AUC) was determined at 1000 umol/kg dose of diet in mice; format: functional; method in brief: as §1
Mus musculus [3] = assay: Percent reduction in area under glucose tolerance curve (AUC) was determined at 100 umol/kg dose of diet in mice; IA = No significant activity; format: functional, organism-based; method in brief: as §1
Mus musculus [4] = assay: Percent reduction in area under glucose tolerance curve (AUC) was determined at 10 umol/kg dose of diet in mice; IA = No significant activity; format: functional, organism-based; method in brief: as §1
Mus musculus [5] = assay: Percent reduction in area under glucose tolerance curve (AUC) was determined at 30 umol/kg dose of diet in mice; format: functional; method in brief: as §1
Mus musculus [6] = assay: Percent reduction in area under glucose tolerance curve at 300 uM/kg dose in diet of mice.; format: functional; method in brief: as §1
Mus musculus [7] = assay: Percent reduction in area under glucose tolerance curve (AUC) was determined at 3 umol/kg dose of diet in mice; IA = No significant activity; format: functional, organism-based; method in brief: as §1
[8] = Selectivity ratio for Antihyperglycemic potency dose and No significant effect dose; format: functional
Mus musculus [9] = organism: Mus musculus; assay: Antihyperglycemic potency dose producing approximately 25% reduction in area under glucose tolerance curve; format: functional; method in brief: as §1
Mus musculus [10] = organism: Mus musculus; assay: No significant effect dose level on blood hemoglobin.; format: functional
Method in brief: (§2)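 Blood hemoglobin content was measured in C57 Bl/6 ob/ob mice after 8 days of compound given by dietary admixture. The value is the highest dose (µmol/kg of diet) with no significant reduction in blood hemoglobin.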

Mus musculus [11] = assay: Percent reduction in area under glucose tolerance curve (AUC) was determined at 30 umol/kg dose of diet in mice; IA = No significant activity; format: functional, organism-based; method in brief: as §1
Mus musculus [12] = assay: Percent reduction in area under glucose tolerance curve (AUC) was determined at 300 umol/kg dose of diet in mice; IA = No significant activity; format: functional, organism-based; method in brief: as §1
Mus musculus [13] = assay: Percent reduction in area under glucose tolerance curve (AUC) was determined at 1000 umol/kg dose of diet in mice; IA = No significant activity; format: functional, organism-based; method in brief: as §1
Mus musculus [14] = assay: Percent reduction in area under glucose tolerance curve (AUC) was determined at 3 umol/kg dose of diet in mice; format: functional; method in brief: as §1
Mus musculus [15] = assay: Percent reduction in area under glucose tolerance curve (AUC) was determined at 10 umol/kg dose of diet in mice; format: functional; method in brief: as §1
Mus musculus [16] = organism: Mus musculus; assay: No significant effect dose level on blood hemoglobin; format: functional; method in brief: as §2
Mus musculus [17] = assay: Percent reduction in area under glucose tolerance curve (AUC) was determined at 3000 umol/kg dose of diet in mice; format: functional; method in brief: as §1

O=C(NCCOc1ccc(CC2SC(=O)NC2=O)cc1)Nc1ccccc1 (centres undefined)
Reduction (Mus musculus [1]): 21%
Reduction (Mus musculus [2]): 58%

CN1C(=O)SC(Cc2ccc(OCCN(C)c3nc4ccccc4o3)cc2)C1=O (centres undefined)
Reduction (Mus musculus [2]): 42%
Reduction (Mus musculus [3]): Not significant

CN(CCOc1ccc(CC2SC(=O)NC2=O)cc1)c1nccs1 (centres undefined)
Reduction (Mus musculus [1]): 58%
Reduction (Mus musculus [4]): Not significant

Cc1ccnc(N(C)CCOc2ccc(CC3SC(=O)NC3=O)cc2)c1 (centres undefined)
Reduction (Mus musculus [5]): 34%
Reduction (Mus musculus [6]): 41%
Reduction (Mus musculus [7]): Not significant

CN(CCOc1ccc(CC2SC(=O)NC2=O)cc1)c1nc2ccccc2o1 (centres undefined) [BRL-48482]
Reduction (Mus musculus [1]): 57%
Selectivity ratio [8]: 10
Dose (Mus musculus [9]): 3 µM/kg
Reduction (Mus musculus [5]): 52%
Dose (Mus musculus [10]): 30 µM/kg
Reduction (Mus musculus [6]): 42%

Cc1cccc(N(C)CCOc2ccc(CC3SC(=O)NC3=O)cc2)n1 (centres undefined)
Reduction (Mus musculus [11]): Not significant
Reduction (Mus musculus [6]): 33%

CN(CCSc1ccc(CC2SC(=O)NC2=O)cc1)c1nc2ccccc2o1 (centres undefined)
Reduction (Mus musculus [1]): 20%

O=C(NCCOc1ccc(CC2SC(=O)NC2=O)cc1)Nc1ccc(Cl)c(Cl)c1 (centres undefined)
Reduction (Mus musculus [12]): Not significant

O=C(NCCOc1ccc(CC2SC(=O)NC2=O)cc1)Nc1ccc(F)cc1 (centres undefined)
Reduction (Mus musculus [13]): Not significant

CN(CCOc1ccc(CC2SC(=O)NC2=O)cc1)C(=O)NCc1ccccc1 (centres undefined)
Reduction (Mus musculus [11]): Not significant
Reduction (Mus musculus [6]): 41%

O=C1NC(=O)C(Cc2ccc(OCCNc3ncccn3)cc2)S1 (centres undefined)
Reduction (Mus musculus [5]): 15%

CN(CCOc1ccc(CC2SC(=O)NC2=O)cc1)C(=O)Nc1ccccc1 (centres undefined)
Reduction (Mus musculus [6]): 27%

Cc1sc(N(C)CCOc2ccc(CC3SC(=O)NC3=O)cc2)nc1-c1ccccc1 (centres undefined)
Reduction (Mus musculus [1]): 37%
Reduction (Mus musculus [4]): Not significant
Reduction (Mus musculus [5]): 20%

Cc1nc(N(C)CCOc2ccc(CC3SC(=O)NC3=O)cc2)sc1-c1ccccc1 (centres undefined)
Reduction (Mus musculus [1]): 39%
Selectivity ratio [8]: < 100
Dose (Mus musculus [9]): 3 µM/kg
Dose (Mus musculus [10]): <300 µM/kg
Reduction (Mus musculus [14]): 33%
Reduction (Mus musculus [15]): 27%

CN(CCOc1ccc(/C=C2\SC(=O)NC2=O)cc1)c1nc2ccccc2o1
Reduction (Mus musculus [6]): 30%

CN(CCOc1ccc(CC2[Se]C(=O)NC2=O)cc1)c1nc2ccccc2o1 (centres undefined)
Reduction (Mus musculus [1]): 45%
Reduction (Mus musculus [4]): Not significant

CN(CCOc1ccc(CC2SC(=O)NC2=O)cc1)c1nc2ccccc2s1 (centres undefined)
Reduction (Mus musculus [1]): 51%
Reduction (Mus musculus [15]): 36%
Reduction (Mus musculus [6]): 66%
Reduction (Mus musculus [7]): Not significant

CC(=O)N(CCOc1ccc(CC2SC(=O)NC2=O)cc1)c1ncccn1 (centres undefined)
Reduction (Mus musculus [5]): 19%

CN(CCOc1ccc(CC2SC(=O)NC2=O)cc1)c1ccc(Cl)cn1 (centres undefined)
Reduction (Mus musculus [11]): Not significant
Reduction (Mus musculus [6]): 44%

CN(CCOc1ccc(CC2SC(=O)NC2=O)cc1)c1ccc([N+](=O)[O-])cn1 (centres undefined)
Reduction (Mus musculus [11]): Not significant

O=C1NC(=O)C(Cc2ccc(OCCNC(=S)Nc3ccccc3)cc2)S1 (centres undefined)
Reduction (Mus musculus [1]): 10%
Reduction (Mus musculus [2]): 43%
Reduction (Mus musculus [11]): Not significant

Cc1csc(N(C)CCOc2ccc(CC3SC(=O)NC3=O)cc2)n1 (centres undefined)
Reduction (Mus musculus [5]): 53%
Reduction (Mus musculus [14]): 14%
Reduction (Mus musculus [15]): 28%

O=C1NC(=O)C(Cc2ccc(OCCNc3nc4ccccc4o3)cc2)S1 (centres undefined)
Reduction (Mus musculus [1]): 44%
Reduction (Mus musculus [11]): Not significant

CN(CCOc1ccc(CC2OC(=O)NC2=O)cc1)c1nc2ccccc2o1 (centres undefined)
Reduction (Mus musculus [1]): 23%
Reduction (Mus musculus [2]): 52%
Reduction (Mus musculus [11]): Not significant
Reduction (Mus musculus [6]): 41%

COc1cccc(N(C)CCOc2ccc(CC3SC(=O)NC3=O)cc2)n1 (centres undefined)
Reduction (Mus musculus [11]): Not significant
Reduction (Mus musculus [6]): 35%

O=C(NCCOc1ccc(CC2SC(=O)NC2=O)cc1)Nc1ccc(Cl)cc1 (centres undefined)
Reduction (Mus musculus [12]): Not significant

CC(CN(C)c1nc2ccccc2o1)Oc1ccc(CC2SC(=O)NC2=O)cc1 (centres undefined)
Reduction (Mus musculus [12]): Not significant

CN(CCOc1ccc(CC2CC(=O)NC2=O)cc1)c1nc2ccccc2o1 (centres undefined)
Reduction (Mus musculus [12]): Not significant

O=C1NC(=O)C(Cc2ccc(OCCN(Cc3ccccc3)c3nc4ccccc4s3)cc2)S1 (centres undefined)
Reduction (Mus musculus [3]): Not significant
Reduction (Mus musculus [6]): 56%

CN(CCOc1ccc(CCC2SC(=O)NC2=O)cc1)c1nc2ccccc2o1 (centres undefined)
Reduction (Mus musculus [3]): Not significant

CN(CC(O)COc1ccc(CC2SC(=O)NC2=O)cc1)c1nc2ccccc2o1 (centres undefined)
Reduction (Mus musculus [3]): Not significant

CN(CCOc1ccc(CC2SC(=O)NC2=O)cc1)c1ccc(N)cn1 (centres undefined)
Reduction (Mus musculus [11]): Not significant

CN(CCCOc1ccc(CC2SC(=O)NC2=O)cc1)c1nc2ccccc2o1 (centres undefined)
Reduction (Mus musculus [3]): inactive
Reduction (Mus musculus [6]): 32%

CN(CCCCOc1ccc(CC2SC(=O)NC2=O)cc1)c1nc2ccccc2o1 (centres undefined)
Reduction (Mus musculus [11]): Not significant
Reduction (Mus musculus [6]): 25%

CN(CCOc1ccc(C2SC(=O)NC2=O)cc1)c1nc2ccccc2o1 (centres undefined)
Reduction (Mus musculus [13]): inactive

CC(C)N(CCOc1ccc(CC2SC(=O)NC2=O)cc1)c1nc2ccccc2o1 (centres undefined)
Reduction (Mus musculus [1]): 20%

CN(CCOc1ccc(CC2SC(=O)NC2=O)cc1)c1nc(-c2ccccc2)cs1 (centres undefined)
Reduction (Mus musculus [1]): 34%
Reduction (Mus musculus [11]): Not significant

CN(CCOc1ccc(CC2SC(=O)NC2=O)cc1)c1ncc(-c2ccccc2)o1 (centres undefined)
Reduction (Mus musculus [5]): 22%
Reduction (Mus musculus [15]): 20%

CN(CCOc1ccc(CC2SC(=O)NC2=O)cc1)c1nccc(-c2ccccc2)n1 (centres undefined)
Reduction (Mus musculus [4]): Not significant

CN(CCOc1ccc(/C=C2\SC(=O)NC2=O)cc1)c1ccccn1
Reduction (Mus musculus [11]): inactive
Reduction (Mus musculus [6]): 47%

CN(CCOc1ccc(CC2SC(=O)NC2=O)cc1)c1ncccn1 (centres undefined)
Reduction (Mus musculus [1]): 43%
Selectivity ratio [8]: 10
Dose (Mus musculus [9]): 10 µM/kg
Reduction (Mus musculus [14]): 18%
Reduction (Mus musculus [15]): 18%
Dose (Mus musculus [16]): 100 µM/kg

CC(COc1ccc(CC2SC(=O)NC2=O)cc1)N(C)c1nc2ccccc2o1 (centres undefined)
Reduction (Mus musculus [3]): Not significant
Reduction (Mus musculus [6]): 38%

CN(CCOc1ccc(CC2SC(=O)NC2=O)cc1)c1ncccc1Cl (centres undefined)
Reduction (Mus musculus [5]): 15%
Reduction (Mus musculus [6]): 40%

Cc1nc(N(C)CCOc2ccc(CC3SC(=O)NC3=O)cc2)oc1C (centres undefined)
Reduction (Mus musculus [5]): 33%
Reduction (Mus musculus [15]): 16%
Reduction (Mus musculus [7]): Not significant

CN(CCOc1ccc(CC2SC(=O)NC2=O)cc1)c1cnccn1 (centres undefined)
Reduction (Mus musculus [1]): 46%
Reduction (Mus musculus [4]): Not significant

Cc1ccc(N(C)CCOc2ccc(CC3SC(=O)NC3=O)cc2)nc1 (centres undefined)
Reduction (Mus musculus [1]): 19%
Reduction (Mus musculus [5]): 18%
Reduction (Mus musculus [6]): 35%

COc1ccc(NC(=O)NCCOc2ccc(CC3SC(=O)NC3=O)cc2)cc1 (centres undefined)
Reduction (Mus musculus [12]): Not significant

CCc1ccc(CCOc2ccc(CC3SC(=O)NC3=O)cc2)nc1 (centres undefined) [PIOGLITAZONE]
Reduction (Mus musculus [2]): 62%
Reduction (Mus musculus [3]): inactive
Reduction (Mus musculus [17]): 63%
Reduction (Mus musculus [6]): 35%

CN(CC(Oc1ccc(CC2SC(=O)NC2=O)cc1)c1ccccc1)c1nc2ccccc2o1 (centres undefined)
Reduction (Mus musculus [11]): Not significant

CN(CCOc1ccc(CC2SC(=O)NC2=O)cc1)c1ccncc1 (centres undefined)
Reduction (Mus musculus [4]): Not significant

Cc1nc(N(C)CCOc2ccc(CC3SC(=O)NC3=O)cc2)sc1C (centres undefined)
Reduction (Mus musculus [4]): Not significant
Reduction (Mus musculus [5]): 47%

CC1(COc2ccc(CC3SC(=O)NC3=O)cc2)CCCCC1 (centres undefined) [CIGLITAZONE]
Reduction (Mus musculus [17]): 41%
Reduction (Mus musculus [12]): inactive

CN(CCOc1ccc(CC2SC(=O)NC2=O)cc1)/C(=N/c1ccccc1)NC#N (centres undefined)
Reduction (Mus musculus [12]): Not significant
